In data set [1] the test system is MCF7. Kind of data set: Inhibition of histone acetyltransferase in human MCF7 cells assessed as increase of alpha-tubulin acetylation level after 15 mins by Western blotting. The format is cell-based.
The subject of data set [2] is U-937. The experiment in a line: Cell cycle arrest in human U937 cells assessed as accumulation at S phase at 25 uM after 30 hrs using propidium iodide staining by flow cytometry. Format: functional, cell-based. Put shortly:
(§1)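 U937 cells kept at 200,000 cells/mL, 37 °C, 5% CO2, treated 30 h at 50 or 25 µM. Phase distribution by flow cytometry. Three independent experiments, mean ± SD.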

Data set [3] deals with U-937. Kind of data set: Induction of granulocytic differentiation in human U937 after […] using propidium iodide staining by FACS analysis. Format: functional, cell-based. For orientation: A flow cytometer gives signals particle by particle.
Data set [4] addresses Histone acetyltransferase KAT2B (Homo sapiens) (UniProt Q92831). The experiment in a line: Increase of human recombinant KAT2B acetylation activity using histone H4 peptide as substrate at 50 uM after 2 hrs. Put shortly: (§2)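 Human PCAF (200 ng) in KAT buffer with 10 µg histone H4 peptide (aa 2–24), 20 µM acetyl-CoA with 0.5 µCi/mL [3H]-acetyl-CoA, and compound at 50 µM final, 2 h at 37 °C. Spotted on P81 paper in triplicate, washed with TCA then acetone, scintillation counted. Activity given as % of untreated control (100%).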

For data set [5], the target named is CREB-binding protein (Homo sapiens) (UniProt Q92793). The experiment in a line: Inhibition of human recombinant KAT3A expressed in Escherichia coli BL21 using histone H4 peptide as substrate at 50 uM after 2 hrs relative to control. Put shortly: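 Recombinant CBP fragment (aa 1098–1877) from E. coli BL21, affinity purified. Spotted on P81 paper in triplicate, washed with TCA/acetone, scintillation DPM compared with negative control, expressed as %.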

The test system of data set [6] is U-937. Kind of data set: Induction of apoptosis in human U937 cells at 25 uM after 30 hrs using annexin V/propidium iodide double-staining by FACS analysis. Format: functional, cell-based. Put shortly:
(§3)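 U937 cells at 200,000 cells/mL, 37 °C, 5% CO2, exposed 30 h at 50 or 25 µM. Dose–response runs used 5–200 µM, with IC50 taken as the concentration giving 50% apoptosis. Annexin V/propidium iodide double staining, apoptotic subpopulations counted by FACS. Three independent experiments, mean ± SD.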

Data set [7] concerns MCF7. The experiment in a line: Inhibition of histone acetyltransferase in human MCF7 cells assessed as increase of alpha-tubulin acetylation level at 15 uM after 15 mins by Western blotting. Format: cell-based. The method, boiled down: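 MCF-7 cells grown in D-MEM at 200,000 cells/mL, 37 °C, 5% CO2, treated at 15 and 30 µM. Lysis in 50 mM Tris–HCl pH 7.4, 150 mM NaCl, 1% NP40, NaF, PMSF and protease inhibitors, 15 min at 4 °C. Bradford quantitation. Western blot with anti-acetyl-α-tubulin (1:1000), ERK1 as loading control.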
On the technique in general: A western blot detects proteins with antibodies after separation by electrophoresis.

The target in data set [8] is Histone acetyltransferase KAT2B (Homo sapiens) (UniProt Q92831). Kind of data set: Inhibition of human recombinant KAT2B using histone H4 peptide as substrate at 50 uM after 2 hrs. The method, boiled down:
as §2

In data set [9] the test system is U-937. The experiment in a line: Inhibition of histone acetyltransferase in human U937 cells assessed as inhibition of acetylation of histone H4 at K5 at 50 uM after 24 hrs by Western blotting. Format: cell-based. The method, boiled down:
(§4)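 U937 cells treated 24 h at 50 µM. Acid-extracted histones (Triton buffer lysis, then 0.2 M HCl overnight at 4 °C) immunoblotted with site-specific antibodies (H3K9/K14/K18/K56ac, H4K5/K8/K16ac, pan-acetyl H4; 1:1000). Loading checked by Ponceau Red staining, or by histone H1 for pan-acetyl H4.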

Data set [10] relates to MCF7. Kind of data set: Inhibition of histone acetyltransferase in human MCF7 cells assessed as increase of alpha-tubulin acetylation level at 15 and 30 uM after 15 mins by Western blotting.
Data set [11] addresses Histone acetyltransferase p300 (Homo sapiens) (UniProt Q09472). The experiment in a line: Binding affinity to immobilized His6-tagged human full-length KAT3B expressed in Sf9 cells by surface plasmon resonance assay. For orientation: SPR reads the build-up and loss of mass on a sensor chip optically.
For data set [12] the target is unchanged. The experiment in a line: Binding affinity to His6-tagged immobilized human KAT3B catalytic domain expressed in Sf9 cells by surface plasmon resonance assay.
Data set [13] concerns U-937. The experiment in a line: Inhibition of histone acetyltransferase in human U937 cells assessed as inhibition of acetylation of histone H3 at K9 at 50 uM after 24 hrs by Western blotting. The format is cell-based. The method, boiled down:
as §4

The target of data set [14] is Histone deacetylase (Homo sapiens) (UniProt Q13547+O15379+Q9UBN7+Q92769+Q9UQL6+Q8WUI4+Q9BY41+Q96DB2+P56524+Q9UKV0+Q969S8). Kind of data set: Inhibition of HDAC in human U937 cells at 50 uM after 15 mins by Western blotting. The format is cell-based. To be noted: U-937.
The next data set deals with Albumin (Bos taurus, UniProt P02769). Kind of data set: Binding affinity to bovine serum albumin by surface plasmon resonance assay. As to conditions: cattle.
The subject of data set [15] is U-937. The experiment in a line: Induction of apoptosis in human U937 cells at 50 uM after 30 hrs using annexin V/propidium iodide double-staining by FACS analysis. The format is functional. Put shortly: as §3
The subject of data set [16] is U-937. Kind of data set: Induction of apoptosis in human U937 cells after 30 hrs using annexin V/propidium iodide double-staining by FACS analysis. The format is functional, cell-based. As to conditions: U-937, 30 h. The method, boiled down:
as §3

Data set [17] relates to U-937. Kind of data set: Inhibition of histone acetyltransferase in human U937 cells assessed as inhibition of acetylation of histone H3 at K18 at 50 uM after 24 hrs by Western blotting. The format is cell-based. The method, boiled down: as §4
Data set [18] concerns U-937. The experiment in a line: Inhibition of histone acetyltransferase in human U937 cells assessed as inhibition of acetylation of histone H3 at K56 at 50 uM after 24 hrs by Western blotting. The format is cell-based. The method, boiled down: as §4
Data set [19] relates to U-937. The experiment in a line: Inhibition of histone acetyltransferase in human U937 cells assessed as inhibition of acetylation of histone H4 at K8 at 50 uM after 24 hrs by Western blotting. Format: cell-based. Put shortly:
as §4

The test system of data set [20] is U-937. The experiment in a line: Inhibition of histone acetyltransferase in human U937 cells assessed as inhibition of acetylation of histone H4 at K16 at 50 uM after 24 hrs by Western blotting. Format: cell-based. Put shortly:
as §4

For data set [21], the system named is U-937. Kind of data set: Inhibition of histone acetyltransferase in human U937 cells assessed as inhibition of acetylation of histone H3 at K14 at 50 uM after 24 hrs by Western blotting. The format is cell-based. The method, boiled down:
as §4

For data set [22], the system named is U-937. The experiment in a line: Cell cycle arrest in human U937 cells assessed as accumulation at S phase at 50 uM after 30 hrs using propidium iodide staining by flow cytometry. Format: functional, cell-based. The method, boiled down:
as §1

In data set [23] the test system is U-937. The experiment in a line: Inhibition of histone acetyltransferase in human U937 cells assessed as increase of histone H3 acetylation level at 50 uM after 15 mins by Western blotting. The format is cell-based. Put shortly: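 U937 cells treated at 50 µM. Histones prepared by Triton extraction buffer lysis, then overnight 0.2 M HCl extraction at 4 °C, Bradford quantitation. Immunoblot with pan-acetyl-H3 antibody (1:1000), Ponceau Red staining as loading check.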

The subject of data set [24] is U-937. Kind of data set: Inhibition of histone acetyltransferase in human U937 cells assessed as increase of acetylation of histone H3 at K18 at 50 uM after 24 hrs by Western blotting. Format: cell-based. Put shortly:
as §4

Data set [25] deals with U-937. The experiment in a line: Inhibition of histone acetyltransferase in human U937 cells assessed as increase of acetylation of histone H4 at K8 at 50 uM after 24 hrs by Western blotting. Format: cell-based. Put shortly:
as §4

Data set [26] has as its system U-937. The experiment in a line: Inhibition of histone acetyltransferase in human U937 cells assessed as increase of acetylation of histone H3 at K56 at 50 uM after 24 hrs by Western blotting. The format is cell-based. Put shortly:
as §4

For data set [27], the system named is U-937. Kind of data set: Inhibition of histone acetyltransferase in human U937 cells assessed as increase of acetylation of histone H4 at K5 at 50 uM after 24 hrs by Western blotting. The format is cell-based. Put shortly: as §4
The test system of data set [28] is U-937. Kind of data set: Inhibition of histone acetyltransferase in human U937 cells assessed as increase of pan-acetylated histone H4 level at 50 uM after 24 hrs by Western blotting. The format is cell-based. The method, boiled down:
as §4

Data set [29] has as its system U-937. Kind of data set: Inhibition of histone acetyltransferase in human U937 cells assessed as increase of acetylation of histone H4 at K16 at 50 uM after 24 hrs by Western blotting. The format is cell-based. The method, boiled down:
as §4

For data set [30], the system named is U-937. The experiment in a line: Inhibition of histone acetyltransferase in human U937 cells assessed as increase of acetylation of histone H3 at K14 at 50 uM after 24 hrs by Western blotting. The format is cell-based. Put shortly: as §4
The test system of data set [31] is U-937. The experiment in a line: Inhibition of histone acetyltransferase in human U937 cells assessed as increase of acetylation of histone H3 at K9 at 50 uM after 24 hrs by Western blotting. The format is cell-based. The method, boiled down: as §4

Active and inactive are the calls of the source. The calls are words filed in the database; no cut-off is given here.

This is an account of results in ChEMBL document CHEMBL1795294, “Modulation of the activity of histone acetyltransferases by long chain alkylidenemalonates (LoCAMs)” (Bioorg Med Chem, 2011).

Chain of CREB-binding protein (Homo sapiens) (Q92793 2-2442 limits assumed): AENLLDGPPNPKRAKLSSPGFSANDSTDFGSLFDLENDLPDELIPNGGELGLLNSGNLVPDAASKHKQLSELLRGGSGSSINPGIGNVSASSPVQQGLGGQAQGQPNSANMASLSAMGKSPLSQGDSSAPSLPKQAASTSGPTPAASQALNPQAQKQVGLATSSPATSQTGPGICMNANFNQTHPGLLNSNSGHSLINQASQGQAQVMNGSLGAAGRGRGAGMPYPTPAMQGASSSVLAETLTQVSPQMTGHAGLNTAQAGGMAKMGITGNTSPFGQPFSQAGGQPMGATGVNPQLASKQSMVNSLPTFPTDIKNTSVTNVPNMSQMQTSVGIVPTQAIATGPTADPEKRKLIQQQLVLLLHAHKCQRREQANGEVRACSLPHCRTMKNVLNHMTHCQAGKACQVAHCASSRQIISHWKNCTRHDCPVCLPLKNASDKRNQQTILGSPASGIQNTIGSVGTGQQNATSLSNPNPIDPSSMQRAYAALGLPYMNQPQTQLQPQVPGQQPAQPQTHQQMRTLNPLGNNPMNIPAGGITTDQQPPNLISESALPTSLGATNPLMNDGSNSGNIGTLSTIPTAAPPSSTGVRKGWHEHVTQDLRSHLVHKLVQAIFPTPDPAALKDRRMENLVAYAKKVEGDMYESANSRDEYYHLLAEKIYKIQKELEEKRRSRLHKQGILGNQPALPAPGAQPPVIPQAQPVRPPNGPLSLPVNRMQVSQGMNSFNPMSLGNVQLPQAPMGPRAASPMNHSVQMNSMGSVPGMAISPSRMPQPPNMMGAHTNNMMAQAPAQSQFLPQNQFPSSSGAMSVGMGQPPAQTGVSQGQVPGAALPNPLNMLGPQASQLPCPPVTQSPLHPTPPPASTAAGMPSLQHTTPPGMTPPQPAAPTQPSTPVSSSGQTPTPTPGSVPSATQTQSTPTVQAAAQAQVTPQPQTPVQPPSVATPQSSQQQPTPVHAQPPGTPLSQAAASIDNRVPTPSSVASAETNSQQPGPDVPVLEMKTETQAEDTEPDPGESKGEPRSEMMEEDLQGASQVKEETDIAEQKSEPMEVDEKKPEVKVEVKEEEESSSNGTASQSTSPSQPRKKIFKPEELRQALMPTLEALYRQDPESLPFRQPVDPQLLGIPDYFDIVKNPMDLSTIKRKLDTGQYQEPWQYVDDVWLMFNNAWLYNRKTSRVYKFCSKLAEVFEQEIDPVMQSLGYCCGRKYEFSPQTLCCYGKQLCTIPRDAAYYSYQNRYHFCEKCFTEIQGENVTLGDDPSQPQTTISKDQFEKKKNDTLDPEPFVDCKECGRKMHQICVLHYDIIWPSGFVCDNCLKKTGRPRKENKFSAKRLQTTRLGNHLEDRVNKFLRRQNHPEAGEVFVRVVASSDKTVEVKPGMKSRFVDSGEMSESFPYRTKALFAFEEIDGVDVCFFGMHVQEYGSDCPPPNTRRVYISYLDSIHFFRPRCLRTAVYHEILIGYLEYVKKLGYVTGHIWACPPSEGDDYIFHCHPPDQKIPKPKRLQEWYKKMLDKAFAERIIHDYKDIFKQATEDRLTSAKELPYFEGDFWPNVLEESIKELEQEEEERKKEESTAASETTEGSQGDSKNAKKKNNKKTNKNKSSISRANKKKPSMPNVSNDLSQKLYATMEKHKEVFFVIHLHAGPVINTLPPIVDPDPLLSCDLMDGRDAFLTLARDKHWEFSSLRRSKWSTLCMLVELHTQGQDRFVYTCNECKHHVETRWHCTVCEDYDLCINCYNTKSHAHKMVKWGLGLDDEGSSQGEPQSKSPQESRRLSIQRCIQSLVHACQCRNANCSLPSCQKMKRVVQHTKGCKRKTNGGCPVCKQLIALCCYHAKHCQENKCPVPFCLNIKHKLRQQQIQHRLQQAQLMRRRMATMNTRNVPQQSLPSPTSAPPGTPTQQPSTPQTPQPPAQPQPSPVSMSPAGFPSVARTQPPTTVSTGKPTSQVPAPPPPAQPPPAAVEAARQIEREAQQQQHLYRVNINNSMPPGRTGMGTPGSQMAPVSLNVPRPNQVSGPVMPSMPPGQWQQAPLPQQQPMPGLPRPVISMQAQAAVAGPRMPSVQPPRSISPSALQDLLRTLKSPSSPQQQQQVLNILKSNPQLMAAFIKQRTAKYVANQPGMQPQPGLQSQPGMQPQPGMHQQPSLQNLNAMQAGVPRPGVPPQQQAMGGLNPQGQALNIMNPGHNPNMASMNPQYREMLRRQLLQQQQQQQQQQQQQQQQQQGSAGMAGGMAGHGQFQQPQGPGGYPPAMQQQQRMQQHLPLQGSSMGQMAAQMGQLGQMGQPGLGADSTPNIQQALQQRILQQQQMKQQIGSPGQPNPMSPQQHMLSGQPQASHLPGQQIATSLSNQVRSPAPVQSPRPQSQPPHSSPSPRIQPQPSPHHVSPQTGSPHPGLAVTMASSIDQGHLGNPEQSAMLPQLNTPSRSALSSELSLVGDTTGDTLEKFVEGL
Chain of Histone acetyltransferase KAT2B (Homo sapiens) (Q92831 whole entry, looked up, the tested form may be a part): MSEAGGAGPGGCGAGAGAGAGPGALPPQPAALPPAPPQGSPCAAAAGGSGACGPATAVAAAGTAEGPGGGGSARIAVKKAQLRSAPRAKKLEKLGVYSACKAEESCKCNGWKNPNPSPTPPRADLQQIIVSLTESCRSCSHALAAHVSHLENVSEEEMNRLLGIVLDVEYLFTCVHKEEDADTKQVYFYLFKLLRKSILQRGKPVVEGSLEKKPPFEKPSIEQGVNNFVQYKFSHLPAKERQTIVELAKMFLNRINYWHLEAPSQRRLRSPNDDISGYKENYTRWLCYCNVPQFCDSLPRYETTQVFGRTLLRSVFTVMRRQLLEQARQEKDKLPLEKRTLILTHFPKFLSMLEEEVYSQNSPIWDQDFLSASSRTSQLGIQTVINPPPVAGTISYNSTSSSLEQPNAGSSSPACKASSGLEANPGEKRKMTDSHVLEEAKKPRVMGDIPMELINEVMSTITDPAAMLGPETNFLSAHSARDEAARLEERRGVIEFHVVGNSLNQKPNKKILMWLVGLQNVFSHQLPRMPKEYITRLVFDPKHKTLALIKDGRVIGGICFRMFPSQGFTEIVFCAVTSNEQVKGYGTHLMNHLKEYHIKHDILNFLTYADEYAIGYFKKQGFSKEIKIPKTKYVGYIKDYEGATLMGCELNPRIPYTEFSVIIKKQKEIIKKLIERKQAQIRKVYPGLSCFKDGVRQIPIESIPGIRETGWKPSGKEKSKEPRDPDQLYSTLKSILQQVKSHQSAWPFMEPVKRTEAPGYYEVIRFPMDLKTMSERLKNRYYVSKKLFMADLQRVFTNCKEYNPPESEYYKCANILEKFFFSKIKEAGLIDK
Chain of Albumin (P02769 whole entry): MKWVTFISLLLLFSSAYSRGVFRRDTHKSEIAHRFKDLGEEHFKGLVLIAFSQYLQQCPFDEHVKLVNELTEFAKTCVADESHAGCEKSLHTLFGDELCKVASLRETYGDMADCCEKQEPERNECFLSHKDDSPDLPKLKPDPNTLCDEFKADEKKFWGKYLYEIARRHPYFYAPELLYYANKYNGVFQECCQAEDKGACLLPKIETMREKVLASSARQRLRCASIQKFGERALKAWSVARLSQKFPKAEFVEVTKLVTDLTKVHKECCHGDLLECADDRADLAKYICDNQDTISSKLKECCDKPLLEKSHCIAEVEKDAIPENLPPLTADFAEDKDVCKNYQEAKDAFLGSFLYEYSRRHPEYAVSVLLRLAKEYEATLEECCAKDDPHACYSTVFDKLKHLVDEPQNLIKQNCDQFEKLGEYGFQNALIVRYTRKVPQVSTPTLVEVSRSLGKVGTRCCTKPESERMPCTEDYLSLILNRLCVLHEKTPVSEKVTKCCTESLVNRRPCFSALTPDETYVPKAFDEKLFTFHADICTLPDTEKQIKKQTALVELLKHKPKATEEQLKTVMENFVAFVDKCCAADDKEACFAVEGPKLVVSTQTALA

A word on the inhibition: it is the relative decrease from the control value, in per cent. For `CCCCCCCCCCCCCNC=C(C(=O)OCC)C(=O)OCC`, the inhibition entry in the data set with MCF7 [1] was “Dose-dependent effect”. For the same molecule, the outcome with U-937 [2], with U-937 [3] and in the data set on U-937 [6] was inactive. The outcome in data set [4] was Active. For the same molecule, the inhibition result in [5] is “Active”.
Regarding `CCCCCCCCCCCCCCCC(O)=C(C(=O)OCC)C(=O)OCC`, the outcome in the data set on U-937 [2], in the data set with U-937 [3] and in the data set with U-937 [6] was inactive. Further, the inhibition entry (in [5]; with MCF7 [7]; in [8]) was “Active” in each case.
In general, IC50 refers to the concentration needed to halve the response being measured. A lower IC50 goes with higher potency. In the case of `CCCCCCCCCCCCCC=C(C(=O)OCC)C(=O)OCC`, the inhibition result (with U-937 [9]; in the data set with U-937 [13]; in [5]; with U-937 [17]; in the data set with U-937 [18]; in the data set with U-937 [20]) was “Active” each time. The inhibition entry in the data set with U-937 [21] and in the data set with U-937 [23] was “Active” throughout. Moreover, the inhibition entry (with MCF7 [10]; in data set [14]; in the data set with U-937 [19]) was “inactive” in each case. Further, the Activity result is “Dose-dependent effect” in [11], “Dose-dependent effect” in data set [12], “Not Active” on Albumin and 51.8% in the data set with U-937 [15]. In addition, the outcome in the data set on U-937 [3] was inactive. The result (in data set [4]; in the data set with U-937 [22]) was Active. In the data set on U-937 [16], this molecule showed an IC50 of 42.9 µM.
`CCCCCCCCCCCCCCC=C(C(=O)OCC)C(=O)OCC`: the inhibition entry in the data set with U-937 [24], with U-937 [28], with U-937 [31] and in the data set on U-937 [23] was “Active” throughout. Moreover, the inhibition result with U-937 [25], in the data set on MCF7 [10], in the data set with U-937 [26], with U-937 [27], in the data set on U-937 [29] and in the data set on U-937 [30] was “inactive” throughout. Further, the inhibition result (in [14]; in the data set with U-937 [19]) was “inactive” each time. Also, the Activity entry was “Dose-dependent effect” in data set [11], “Dose-dependent effect” in data set [12], “Not Active” on Albumin and 94.4% in the data set on U-937 [15]. The outcome in the data set with U-937 [3] was inactive. The result (in data set [4]; in the data set with U-937 [22]) was Active. Further, the IC50 with U-937 [16] is 44.9 µM. For the same molecule, the inhibition in data set [5] worked out at 79%.
For the molecule `CCCCCCCCCCCC=C(C(=O)OCC)C(=O)OCC`, the inhibition entry (with U-937 [24]; in the data set on U-937 [9]; in the data set on U-937 [28]; in [5]; in the data set on U-937 [18]; in the data set with U-937 [31]) was “Active” each time. Also, the inhibition entry (with U-937 [20]; in the data set with U-937 [21]; with U-937 [23]; in data set [8]) was “Active” each time. The inhibition entry with MCF7 [10] and in the data set on U-937 [19] was “inactive” in each case. Moreover, the values for the Activity entry (in data set [11]; on Albumin; with U-937 [15]) were “Dose-dependent effect”, “Not Active” and 60.2%, respectively. Moreover, the result (in data set [12]; with U-937 [3]) was inactive. The molecule further yielded an IC50 in the data set with U-937 [16] of 84.2 µM. Also, the outcome in the data set on U-937 [22] was Active.
